The source of these data is ChEMBL document CHEMBL3414436, “Strong antibacterial properties of anion transporters: a result of depolarization and weakening of the bacterial membrane” (J Med Chem, 2015).

The source made the active and inactive calls. The calls are words filed in the database; no cut-off is given here. Bounds are passed on as bounds.

In series [1] the test system is Escherichia coli. Nature of the series: Induction of membrane permeabilization in Escherichia coli SK037 expressing TolC mutant at 40 times MIC after 2 hrs by diSC25 dye-based fluorescence assay. Format: functional, organism-based. The method in brief:
(§1)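 E. coli SK037 grown overnight in LB at 37°C, washed in 5 mM HEPES pH 7.3 with 20 mM glucose and diluted to A600 0.15. diSC25 (1 µM final) equilibrated 1 h at 37°C to a stable baseline. Compound in DMSO added to 0.4 mM or 1 mM final. Fluorescence ex 600/em 660 nm followed ~2 h with stirring at 37°C.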

The subject of series [2] is Lipid bilayer. The series can be described thus: Binding affinity to DPPC liposomes assessed as induction of chloride ion efflux at 35 to 45 degC after 250 secs by fluorimetric analysis. The following applies: Microsome. A digest of the protocol:
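Lucigenin-loaded (2 mM) DPPC LUVs (100 nm extruded) containing 100 mM NaCl and 10 mM sodium phosphate pH 6.4, external dye removed by gel filtration. Vesicles diluted into 2.5 mL stirred phosphate buffer at 35, 40 or 45°C. Transporter in MeOH added at t = 50 s to 10 mol% relative to lipid; Triton X-100 lysis at 300 s. Fluorescence ex 372/em 503 nm. Average of three runs.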

In series [3] the test system is Escherichia coli. The series can be described thus: Induction of membrane depolarization in Escherichia coli SK037 expressing TolC mutant at 40 times MIC after 2 hrs by diSC25 dye-based fluorescence assay. Format: functional, organism-based. The method in brief: as §1
For series [4], the system named is Escherichia coli. The series can be described thus: Antibacterial activity against Escherichia coli SK037 expressing TolC mutant assessed as change in cell morphology and membrane damage after 12 to 24 hrs by field emission scanning electron microscopic analysis. In kind it is functional, organism-based. The method in brief:
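E. coli SK037 grown in LB, washed three times, resuspended in 10 mM PBS pH 7.4 and diluted to A600 1.20 (9 x 10^8 CFU/mL). Cells exposed to 0.04 mM or 0.08 mM compound (added in DMSO) on poly-lysine-coated glass slides at 37°C for 12 h or 24 h. Fixed with 2.5% glutaraldehyde, stained with 1% OsO4, ethanol-dehydrated, critical-point dried, carbon-coated, imaged by field emission SEM.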

Series [5] has as its system Escherichia coli. Nature of the series: Antibacterial activity against Escherichia coli SK037 expressing TolC mutant measured for 24 hrs. Format: functional. A digest of the protocol: (§2)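 Broth microdilution in LB at 37°C. Overnight precultures regrown to OD600 0.5, then diluted to OD600 0.1. Compound added in DMSO, final DMSO max 2.5% (v/v). Plates stirred; OD600 read at 0, 4, 8 and 24 h. MIC taken as lowest concentration with no detectable growth. Triplicates from independent cultures.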

Series [6] concerns Escherichia coli. Nature of the series: Antibacterial activity against wild type Escherichia coli DH5alpha measured for 24 hrs. In kind it is functional, DH5[alpha]. A digest of the protocol:
as §2

Series [7] relates to Bacillus thuringiensis. Nature of the series: Antibacterial activity against Bacillus thuringiensis HD73 measured for 24 hrs. In kind it is functional. A digest of the protocol: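 Broth microdilution in LB. Overnight 37 °C preculture, regrown to OD600 0.5, diluted to OD600 0.1. Wells hold culture plus compound in DMSO (DMSO max 2.5% v/v final). Incubated at 37 °C with stirring, OD600 read at 0, 4, 8 and 24 h. MIC is the lowest concentration with no detectable growth. Triplicates from independent cultures.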

Series [8] in a line: Binding affinity to egg yolk phosphotidylcholine liposomes assessed as induction of chloride ion efflux after 250 secs by fluorimetric analysis relative to lipid. The method in brief: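 EYPC LUVs (100 nm extruded) loaded with 2 mM lucigenin, 100 mM NaCl and 10 mM sodium phosphate pH 6.4. Liposomes are suspended in NaNO3 buffer at 37 °C. Transporter in MeOH, at various concentrations, is added at 50 s and Triton X-100 lysis at 300 s. Chloride efflux is read as lucigenin fluorescence (ex 372, em 503 nm). Traces are averaged over triplicates.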

Series [9] relates to Escherichia coli. The series can be described thus: Ratio of MIC for wild type Escherichia coli DH5alpha to MIC for Escherichia coli SK037 expressing TolC mutant. In kind it is functional.
The nature of series [10]: Induction of nitrate anions efflux in chloroform phase at 1 mM by fluorescence-based U-tube method. In kind it is physicochemical. The note with it: 1000 µM. The method in brief:
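U-tube: 10 mL chloroform containing 1 mM ionophore separates 5 mL of 0.1 mM aqueous lucigenin (donor arm) from 5 mL water (receiving arm). Lucigenin fluorescence in the receiving phase is monitored at ex 372 and em 503 nm. Neat chloroform serves as control.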

The nature of series [11]: Hemolytic activity in human RBC at 25 uM after 1 hr relative to control. In kind it is ADME, cell-based, Erythrocyte. The note with it: red blood cells (RBC), read-out: Activity. A digest of the protocol:
(§3)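 Human type O erythrocytes are washed in PBS and used at 2% v/v. Two-fold serial dilutions in DMSO are added, then incubated for 1 or 24 h at 37 °C with gentle shaking. After centrifugation at 2000g, hemoglobin release is read as supernatant A405. It is normalized to PBS (0%) and 0.5% Triton X-100 (100%). Mean of three experiments.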

Series [12] is described as follows: Hemolytic activity in human RBC at 25 uM after 24 hrs relative to control. In kind it is cell-based, Erythrocyte. The following applies: red blood cells (RBC), read-out: Activity. The method in brief: as §3
Where [13] appears, read: Escherichia coli, SK037, 24 h, read-out: MIC.
[14] abbreviates: Escherichia coli, DH5[alpha], 24 h, read-out: MIC.
Setting [15] is: Bacillus thuringiensis, HD73, 24 h, read-out: MIC.

Consider `C(#Cc1ccc(C[n+]2cn(Cc3cccc(Cn4c[n+](Cc5ccc(C#Cc6ccccc6)cc5)c5ccccc54)n3)c3ccccc32)cc1)c1ccccc1.O=S(=O)([N-]S(=O)(=O)C(F)(F)F)C(F)(F)F.O=S(=O)([N-]S(=O)(=O)C(F)(F)F)C(F)(F)F` [listing 1 of 2 here], for which the result in series [1], in series [2] and in [3] was Active.
Take `C(#Cc1ccc(Cn2c[n+](Cc3ccc(C#Cc4ccccc4)cc3)c3ccccc32)cc1)c1ccccc1.O=S(=O)([N-]S(=O)(=O)C(F)(F)F)C(F)(F)F` [listing 1 of 2 here]: in series [1], the result was Active.
Consider `C(#Cc1ccc(C[n+]2cn(Cc3cccc(Cn4c[n+](Cc5ccc(C#Cc6ccccc6)cc5)c5ccccc54)n3)c3ccccc32)cc1)c1ccccc1`, for which the result in series [1], in series [2] and in series [3] was Active. In series [4], the Activity result was “Dose-dependent effect”.
A word on the MIC: it is the lowest concentration found to suppress growth. In the case of `C(#Cc1ccc(Cn2c[n+](Cc3ccc(C#Cc4ccccc4)cc3)c3ccccc32)cc1)c1ccccc1.[Br-]`, the minimal inhibitory concentration (MIC) is greater than 100 µM in series [5] (setting [13]), greater than 100 µM in [6] (setting [14]) and 10 µM in series [7] (setting [15]). For the same molecule, the EC50 in series [8] was found to be 14.8 mol%.
Take `C(#Cc1ccc(Cn2c[n+](Cc3ccc(C#Cc4ccccc4)cc3)c3ccccc32)cc1)c1ccccc1.O=S(=O)([N-]S(=O)(=O)C(F)(F)F)C(F)(F)F` [listing 2 of 2 here]: the Ratio in [9] is reported as 2.5. The MIC in series [5] (setting [13]) is 25 µM; in series [6] (setting [14]), greater than 100 µM; in series [7] (setting [15]), 10 µM. For the same molecule, in series [8], the EC50 stood at 5.8 mol%.
As to `C(#Cc1ccc(C[n+]2cn(-c3cccc(-n4c[n+](Cc5ccc(C#Cc6ccccc6)cc5)c5ccccc54)n3)c3ccccc32)cc1)c1ccccc1.O=S(=O)([O-])C(F)(F)F.O=S(=O)([O-])C(F)(F)F`, the MIC in [6] was greater than 100 µM; in series [7], 10 µM. Besides, the EC50 in series [8] came out at 12 mol%.
`C(#Cc1ccc(C[n+]2cn(Cc3cccc(Cn4c[n+](Cc5ccc(C#Cc6ccccc6)cc5)c5ccccc54)n3)c3ccccc32)cc1)c1ccccc1.[Br-].[Br-]`: the Ratio in [9] is 10. Besides, the Activity entry in series [10] is “Not Active”. Besides, the figures for the MIC in series [5] (setting [13]), in series [6] and in series [7] were 10 µM, 100 µM and 10 µM, respectively. Also, the EC50 in series [8] worked out at 14 mol%.
Consider `C(#Cc1ccc(C[n+]2cn(-c3cccc(-n4c[n+](Cc5ccc(C#Cc6ccccc6)cc5)c5ccccc54)n3)c3ccccc32)cc1)c1ccccc1.O=S(=O)([N-]S(=O)(=O)C(F)(F)F)C(F)(F)F.O=S(=O)([N-]S(=O)(=O)C(F)(F)F)C(F)(F)F`, for which the MIC is greater than 100 µM in [5] (setting [13]), greater than 100 µM in [6] (setting [14]) and 10 µM in series [7] (setting [15]). Besides, in series [8], the EC50 is recorded as 6.9 mol%.
Turning to `C(#Cc1ccc(C[n+]2cn(-c3cccc(-n4c[n+](Cc5ccc(C#Cc6ccccc6)cc5)c5ccccc54)n3)c3ccccc32)cc1)c1ccccc1.[Br-].[Br-]`, the MIC was greater than 100 µM in series [5] (setting [13]), greater than 100 µM in [6] (setting [14]) and 10 µM in [7] (setting [15]). In addition, in [8], the EC50 is 24 mol%.
With `C(#Cc1ccc(C[n+]2cn(Cc3cccc(Cn4c[n+](Cc5ccc(C#Cc6ccccc6)cc5)c5ccccc54)n3)c3ccccc32)cc1)c1ccccc1.O=S(=O)([O-])C(F)(F)F.O=S(=O)([O-])C(F)(F)F`, the Ratio in series [9] stood at 2.5. Further, in [10], the outcome was Active. The figures for the MIC in series [5], in series [6] and in [7] were 10 µM, 25 µM and 2 µM, respectively. Also, in series [11], the hemolysis at 1 h, 25 µM is less than 10%. Further, the hemolysis at 24 h, 25 µM in [12] came out at 10%. Further, the EC50 in series [8] is recorded as 0.46 mol%.
For `C(#Cc1ccc(C[n+]2cn(Cc3cccc(Cn4c[n+](Cc5ccc(C#Cc6ccccc6)cc5)c5ccccc54)n3)c3ccccc32)cc1)c1ccccc1.O=S(=O)([N-]S(=O)(=O)C(F)(F)F)C(F)(F)F.O=S(=O)([N-]S(=O)(=O)C(F)(F)F)C(F)(F)F` [listing 2 of 2 here], the Ratio in series [9] came to 2.5. The Activity result in series [10] is on record as “Not Active”. Also, the MIC in [5] (setting [13]) was 10 µM; in series [6] (setting [14]), 50 µM; in series [7] (setting [15]), 10 µM. Moreover, the EC50 in series [8] stood at 5.6 mol%.
